This passage reports Ki, IC50 and ED50 results from ChEMBL document CHEMBL1125363, “Novel piperidine sigma receptor ligands as potential antipsychotic drugs” (J Med Chem, 1992).

Assay [1] has as its target Serotonin 2 (5-HT2) receptor (Mus musculus, UniProt Q02152+P34968+P35363). Kind of assay: In vitro binding affinity for serotonin 5-hydroxytryptamine (5-HT) 2 receptors. The format is protein assay.
The target of assay [2] is Sigma non-opioid intracellular receptor 1 (Mus musculus, UniProt O55242). Kind of assay: In vitro binding affinity for the mouse sigma opioid receptor.
In assay [3] the target is D(2) dopamine receptor (Mus musculus, UniProt P61168). Kind of assay: In vitro binding affinity towards dopamine receptor D2.
The species named for assay [4] is Mus musculus. Kind of assay: Oral potency tested by using anti-mescaline test. The format is functional. The gist of the method:
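Mice; mescaline was given to evoke hallucinogen-type behaviour, and the test compound was dosed orally to antagonise it. Potency is the ED50 in mg/kg po. Some ED50s are the average of three measurements.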

Each structure is given as a SMILES string. pIC50, pKi: −log10 of the molar value. Some results are limits rather than exact numbers.

Sequence of D(2) dopamine receptor (P61168 whole entry): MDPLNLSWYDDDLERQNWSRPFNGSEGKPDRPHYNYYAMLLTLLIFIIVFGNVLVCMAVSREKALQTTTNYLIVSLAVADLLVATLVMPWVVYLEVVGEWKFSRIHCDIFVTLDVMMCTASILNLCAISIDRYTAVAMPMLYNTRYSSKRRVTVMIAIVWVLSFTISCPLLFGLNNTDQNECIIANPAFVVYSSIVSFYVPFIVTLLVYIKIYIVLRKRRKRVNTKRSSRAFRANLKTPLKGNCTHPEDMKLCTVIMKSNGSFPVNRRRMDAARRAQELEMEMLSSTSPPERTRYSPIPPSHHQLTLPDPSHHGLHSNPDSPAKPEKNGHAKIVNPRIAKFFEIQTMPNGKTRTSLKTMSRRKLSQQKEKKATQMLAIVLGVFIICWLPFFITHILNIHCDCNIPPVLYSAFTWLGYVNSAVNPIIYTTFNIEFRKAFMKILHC
Sequence of Sigma non-opioid intracellular receptor 1 (O55242 whole entry): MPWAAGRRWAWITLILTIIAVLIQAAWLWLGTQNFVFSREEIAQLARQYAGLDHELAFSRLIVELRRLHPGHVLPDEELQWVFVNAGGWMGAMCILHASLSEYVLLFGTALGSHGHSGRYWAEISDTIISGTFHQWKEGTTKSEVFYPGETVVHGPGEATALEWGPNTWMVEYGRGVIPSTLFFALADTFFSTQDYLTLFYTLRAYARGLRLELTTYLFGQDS

`Fc1ccc(OCC2CCN(Cc3ccncc3)CC2)cc1.O`: the Ki in assay [1] came to 31 nM. For the same molecule, the pKi in assay [2] is 8.15. This molecule also showed a negative-log IC50 (pIC50) in assay [3] of 5.56. In assay [4], this molecule yielded an ED50 of 1.1 mg/kg.
Consider `O.O=C(CC1CCN(Cc2ccccc2)CC1)c1ccc(CO)cc1`, for which, in assay [1], the inhibitory constant (Ki) came to 438 nM. Moreover, the pKi in assay [2] is 7.51. Moreover, in assay [3], the negative-log IC50 (pIC50) was under 5.00. This molecule also registered a median effective dose (ED50) in assay [4] of over 30 mg/kg.
Consider `CC1(CN2CCC(COc3ccc(F)cc3)CC2)CC1(Cl)Cl.O=C(O)/C=C/C(=O)O` (stereo unspecified), for which the inhibition constant Ki in assay [1] was determined as 15 nM. In assay [2], this molecule had a negative-log Ki (pKi) of 8.70. This molecule had a negative-log IC50 (pIC50) in assay [3] of 6.75. The same molecule came in with a 50% effective dose (ED50) in assay [4] of under 10 mg/kg.
For `OC(Cc1ccc(F)cc1)C1CCN(CCCCc2ccccc2)CC1` (stereo unspecified) the same measures were 65 nM, 7.96, 6.05 and 18 mg/kg.
For `CSc1ccc(C(=O)CC2CCN(Cc3ccccc3)CC2)cc1` the same measures were 208 nM, 8.10, 6.15 and over 30 mg/kg.
Consider `Fc1ccc(CN2CCC(COc3ccc(F)cc3)CC2)cc1`, for which the Ki in assay [1] was 38 nM. Also, the negative logarithm of the Ki (pKi) in assay [2] is 8.10. Also, the pIC50 in assay [3] was 5.97. In addition, the median effective dose (ED50) in assay [4] was 5.9 mg/kg.
For the molecule `Fc1ccc(COCC2CCN(CCc3ccccc3)CC2)cc1.O=C(O)/C=C\C(=O)O`, in assay [1], the inhibition constant Ki is listed as 24 nM. Also, the negative logarithm of the Ki (pKi) in assay [2] was 8.40. The same molecule had a pIC50 in assay [3] of 6.25. In assay [4], the ED50 is 15 mg/kg.
With `COc1ccc(OCC2CCN(Cc3ccccc3)CC2)cc1`, in assay [1], the Ki is recorded as 55 nM. In assay [2], the negative-log Ki (pKi) was 8.52. This molecule also showed a pIC50 in assay [3] of under 5.00. The ED50 in assay [4] was over 30 mg/kg.
Taken in the same sequence, the figures for `O.OC(CC1CCN(Cc2ccccc2)CC1)c1ccc2ccccc2c1` (stereo unspecified) were over 100 nM, 7.51, 5.48 and over 10 mg/kg.
In assay [1], `O=C(CC1CCN(CCc2ccc(Cl)cc2)CC1)c1ccc(F)cc1` had an inhibition constant (Ki) of 8.4 nM. In assay [2], the pKi was 8.30. In addition, the negative logarithm of the IC50 (pIC50) in assay [3] was 7.85. In assay [4], this molecule displayed a median effective dose (ED50) of 1.8 mg/kg.
For `c1ccc(Oc2ccc(OCC3CCN(CC4CC4)CC3)cc2)cc1` the same measures were 584 nM, 7.62, under 5.00 and over 30 mg/kg.
Taken in the same sequence, the figures for `CS(=O)(=O)c1ccc(C(=O)CC2CCN(Cc3ccccc3)CC2)cc1` were 116 nM, 7.74, under 5.00 and over 30 mg/kg.
For `O.OC(CC1CCN(Cc2ccccc2)CC1)c1ccco1` (stereo unspecified) the same measures were 1323 nM, 7.96, under 5.00 and over 30 mg/kg.
For the molecule `O.O=C(CC1CCN(Cc2ccccc2)CC1)c1ccc(O)cc1`, in assay [1], the inhibition constant (Ki) is recorded as over 1000 nM. Also, the pKi in assay [2] was 7.74. The molecule also gave a pIC50 in assay [3] of 5.87. Besides, in assay [4], the 50% effective dose (ED50) is over 30 mg/kg.
`O.O=C(Cc1ccc(F)cc1)C1CCN(Cc2ccccc2)CC1.O=C(O)/C=C\C(=O)O` had an inhibitory constant (Ki) in assay [1] of 290 nM. This molecule also showed a negative-log Ki (pKi) in assay [2] of 8.52. Besides, the negative-log IC50 (pIC50) in assay [3] is 5.34. For the same molecule, the ED50 in assay [4] is 18 mg/kg.
For `Cl.Clc1ccc(OCC2CCN(CC3CC3)CC2)c(Cl)c1` the same measures were 32 nM, 8.40, 6.95 and 2.9 mg/kg.
For `COc1cc(OCC2CCN(CC3CC3)CC2)cc(OC)c1OC.Cl` the same measures were 8706 nM, 7.30, under 5.00 and over 30 mg/kg.
For `Cl.Clc1ccc(OCC2CCN(CC3CC3)CC2)cc1Cl` the same measures were 87 nM, 8.10, 5.78 and 3.3 mg/kg.
Take `CCNc1ccc(OCC2CCN(CC3CC3)CC2)cc1.Cl.O`: the Ki in assay [1] is on record as over 10000 nM. Moreover, the negative-log Ki (pKi) in assay [2] is 7.48. Besides, the pIC50 in assay [3] is under 5.00. For the same molecule, the ED50 in assay [4] is over 30 mg/kg.

A word on the Ki: it is the equilibrium dissociation constant of an inhibitor or competing ligand from its target. Read a high Ki as a looser hold on the target. A word on the pKi: it is −log10 of the Ki, conventionally taken in molar units. Read a high pKi as a low Ki. Usually pIC50 stands for −log10 of the IC50, conventionally taken in molar units. High values mean a small IC50, low ones a large IC50. Usually ED50 stands for the midpoint of the dose-response relation.
